The source made the active and inactive calls. No cut-off for these calls is given here.
Experiments:
[1] = target: D(2) dopamine receptor (Homo sapiens) (UniProt P14416); test: Agonist activity at human D2R receptor expressed In HEK293 cells assessed as decrease in forskolin-induced cAMP level at 10 uM; assay type: functional, cell-based; set-up: scale not given: the % may be the effect or the level left
Procedure, shortened: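 HEK-293 cells transiently transfected with human D2R (long isoform) were kept 16 h in serum-free medium, then used 48 h after transfection. Cells were preincubated 10 min at 37 °C with 50 μM zardaverine in serum-free medium with 10 mM MgCl2. Test ligand at 10 μM was added, then 10 μM forskolin for 15 min. Cells were extracted with HClO4 and cAMP was measured by [3H]cAMP assay, as % of forskolin-induced level; three independent experiments.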

[2] = system: Dopamine D2 receptor (Homo sapiens); test: Displacement of [3H]YM09151-2 from human A2aR/D2R (long isoform) heteromer expressed in mouse Ltk cells by scintillation counting
[3] = target: Adenosine A2A receptor (Homo sapiens) (UniProt P29274); test: Displacement of [3H]ZM241385 from human A2aR/D2R (long isoform) coexpressed in mouse Ltk cells by scintillation counting; assay type: cell-based
Procedure, shortened: (§1)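 Mouse Ltk fibroblasts were transiently transfected with human A2AR, human D2R (long isoform) or both, and membranes were prepared 48 h later. Membranes were incubated 2 h at 25 °C in 50 mM Tris-HCl pH 7.4 with 10 mM MgCl2 and 2 U/mL ADA, plus 2.1 nM [3H]ZM241385 or 1.9 nM [3H]YM09151-2 and 1 μM test compound. Bound ligand was counted after filtration and expressed as % of specific binding without displacer; three independent experiments.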
Target sequence in this assay (P29274 whole entry, canonical isoform): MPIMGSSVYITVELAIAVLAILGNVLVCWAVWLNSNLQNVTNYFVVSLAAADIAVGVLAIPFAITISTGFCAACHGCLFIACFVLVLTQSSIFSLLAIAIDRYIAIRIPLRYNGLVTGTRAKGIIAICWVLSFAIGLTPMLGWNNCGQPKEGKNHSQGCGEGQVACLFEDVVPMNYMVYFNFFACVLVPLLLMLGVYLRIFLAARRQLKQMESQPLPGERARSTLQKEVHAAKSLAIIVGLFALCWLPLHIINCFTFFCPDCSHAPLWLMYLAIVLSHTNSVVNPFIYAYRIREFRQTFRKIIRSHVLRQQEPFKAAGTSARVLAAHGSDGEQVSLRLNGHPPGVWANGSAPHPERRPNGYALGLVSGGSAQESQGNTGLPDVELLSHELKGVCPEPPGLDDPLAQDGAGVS

[4] = Displacement of [3H]YM09151-2 from D2R (long isoform) dimer in lamb striatum membrane high affinity macroscopic equilibrium dissociation constant by scintillation counting; assay type: cell membranes, Ovis aries
Procedure, shortened: (§2)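 Lamb striatal membranes (0.3-0.5 mg protein/mL) were incubated 2 h at 25 °C in 50 mM Tris-HCl pH 7.4 with 10 mM MgCl2 and 2 U/mL ADA. Radioligand was 2.1 nM [3H]ZM241385 (A2AR) or 0.9 nM [3H]YM09151-2 (D2R), against 11 competitor concentrations from 0.1 nM to 50 μM in triplicate. Nonspecific binding used 50 μM unlabeled radioligand. After GF/C filtration, counts were fitted to a two-state dimer model for KDB1 and KDB2; three experiments.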

[5] = Displacement of [3H]YM09151-2 from D2R (long isoform) dimer in lamb striatum membrane low affinity macroscopic equilibrium dissociation constant by scintillation counting; assay type: cell membranes, Ovis aries; procedure, shortened: as §2
[6] = target: Adenosine A2A receptor (Homo sapiens) (UniProt P29274); test: Displacement of [3H]ZM241385 from human A2AR expressed in mouse Ltk cells at 1 uM by scintillation counting relative to control
Target sequence in this assay (P29274 whole entry, looked up, canonical isoform): as the sequence (P29274 whole entry, canonical isoform) above

[7] = target: Adenosine A2A receptor (Homo sapiens) (UniProt P29274); test: Displacement of [3H]ZM241385 from human A2aR/D2R (long isoform) heteromer expressed in mouse Ltk cells by scintillation counting; assay type: cell-based; procedure, shortened: as §1
Target sequence in this assay (P29274 whole entry, canonical isoform): as above

[8] = target: Adenosine A2A receptor (Homo sapiens) (UniProt P29274); test: Antagonist activity at human A2aR expressed in HEK293 cells assessed as inhibition of CGS-21680-induced cAMP production at 10 uM; assay type: functional, cell-based
Procedure, shortened: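 Human A2AR was transiently expressed in HEK-293 cells, which were held 16 h serum-free with 1.5 U/mL ADA and used 48 h post-transfection. Cells were preincubated 10 min at 37 °C with 50 μM zardaverine, 10 mM MgCl2 and 1.5 U/mL ADA. Ligand at 10 μM was given alone, or 10 min before 200 nM CGS 21680 (10-15 min). cAMP was measured by [3H]cAMP assay, as % of CGS 21680 response; three independent experiments.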
Target sequence in this assay (P29274 whole entry, canonical isoform): as above

[9] = target: Adenosine A2A receptor (Homo sapiens) (UniProt P29274); test: Agonist activity at human A2aR expressed in HEK293 cells assessed as cAMP accumulation at 10 uM
Target sequence in this assay (P29274 whole entry, canonical isoform): as above

[10] = target: Adenosine A2A receptor (Homo sapiens) (UniProt P29274); test: Displacement of [3H]ZM241385 from human A2aR expressed in mouse Ltk cells at 1 uM by scintillation counting relative to control; assay type: cell-based; procedure, shortened: as §1
Target sequence in this assay (P29274 whole entry, canonical isoform): as above

[11] = Displacement of [3H]ZM241385 from A2aR dimer in lamb striatum membrane assessed as high affinity macroscopic equilibrium dissociation constant by scintillation counting; assay type: cell membranes, Ovis aries; procedure, shortened: as §2
[12] = target: D(2) dopamine receptor (Homo sapiens) (UniProt P14416); test: Displacement of [3H]YM09151-2 from human D2R expressed in mouse Ltk cells by scintillation counting relative to control; assay type: cell-based; procedure, shortened: as §1

D(2) dopamine receptor (Homo sapiens), sequence (P14416 whole entry, canonical isoform): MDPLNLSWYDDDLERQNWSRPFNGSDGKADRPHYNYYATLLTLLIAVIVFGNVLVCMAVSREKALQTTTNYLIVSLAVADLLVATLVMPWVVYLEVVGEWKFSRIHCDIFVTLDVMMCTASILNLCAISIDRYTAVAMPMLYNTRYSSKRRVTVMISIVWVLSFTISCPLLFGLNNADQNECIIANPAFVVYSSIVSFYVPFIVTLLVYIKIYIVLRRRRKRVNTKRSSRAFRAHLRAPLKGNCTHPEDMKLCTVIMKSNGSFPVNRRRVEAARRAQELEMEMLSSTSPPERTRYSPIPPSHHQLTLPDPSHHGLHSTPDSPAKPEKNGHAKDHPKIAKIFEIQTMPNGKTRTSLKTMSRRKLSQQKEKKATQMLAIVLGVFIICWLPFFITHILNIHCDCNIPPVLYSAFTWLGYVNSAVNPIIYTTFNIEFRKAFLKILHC

| Activity [1] | Activity [2] | Activity [3] | Ki [4] | Ki [5] | Activity [6] | Activity [7] | Activity [8] | Activity [9] | Activity [10] | Ki [11] | Activity [12] | SMILES |
| --- | --- | --- | --- | --- | --- | --- | --- | --- | --- | --- | --- | --- |
| 78% | Active | Active | 1.8 nM | 500 nM | Active | Active | Active | inactive | Active | 50 nM | inactive | CCCN(CCc1ccc(NC(=O)CCC(N)C(=O)NCCCCC(NC(=O)CCC(=O)NCCOCCOCCNC(=O)CCC(=O)NCCOCCOCCNC(=O)CCC(=O)NCCOCCOCCNC(=O)C(CCCCNC(=O)C(N)CCCCNC(=O)COc2ccc(-c3nc4c([nH]3)c(=O)n(CCC)c(=O)n4CCC)cc2)NC(C)=O)C(N)=O)cc1)C1CCc2c(O)cccc2C1 (centres undefined) |
| 87% | Active | Active | 1.1 nM | 7000 nM | Active | Active | Active | inactive | Active | 59 nM | inactive | CCCN(CCc1ccc(NC(=O)CCC(N)C(=O)NCCCCC(NC(=O)CCC(=O)NCCOCCOCCNC(=O)C(CCCCNC(=O)C(N)CCCCNC(=O)COc2ccc(-c3nc4c([nH]3)c(=O)n(CCC)c(=O)n4CCC)cc2)NC(C)=O)C(N)=O)cc1)C1CCc2c(O)cccc2C1 (centres undefined) |
